Test results: ChEMBL document CHEMBL1148728, “Synthesis, biological activity, and crystal structure of potent nonnucleoside inhibitors of HIV-1 reverse transcriptase that retain activity against mutant forms of the enzyme” (J Med Chem, 2007)
Calls of active or inactive are those of the source. No cut-off for these calls is given here.

Legend:
[1] = Toxicity against CEM cells; type: cell-based; settings: human, CEM (CCRF-CEM) cells; read-out: TC50 (the source's name)
[2] = test system: Human immunodeficiency virus 1; assay: Antiviral activity against HIV1 infected CEM cells; type: functional, organism-based; settings: for Activity: CCRF-CEM; for EC50: Human immunodeficiency virus 1, CCRF-CEM
Method in brief: (§1)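 Cell-based assay in HIV-1-infected CEM cells, read out as protection from virus-induced cell killing.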

[3] = target: Human immunodeficiency virus type 1 reverse transcriptase (Human immunodeficiency virus 1) (UniProt Q72547); assay: Inhibition of HIV1 reverse transcriptase at 1 uM
Method in brief: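 Wild-type HIV-1 RT enzyme screen with rC-dG template-primer. Percent inhibition is the mean of two experiments, each run in triplicate.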

[4] = target: Human immunodeficiency virus type 1 reverse transcriptase (Human immunodeficiency virus 1, UniProt Q72547); assay: Inhibition of HIV1 NL4-3 reverse transcriptase
[5] = test system: Human immunodeficiency virus 1; assay: Antiviral activity against wild type HIV1 NL4-3 by cytopathic cell killing assay; type: functional, organism-based; settings: Human immunodeficiency virus 1, NL4-3; method in brief: as §1
[6] = test system: Human immunodeficiency virus 1; assay: Antiviral activity against HIV1 with RT L100I mutation by cytopathic cell killing assay; type: functional, organism-based
[7] = test system: Human immunodeficiency virus 1; assay: Antiviral activity against HIV1 with RT K101E mutation by cytopathic cell killing assay; type: functional, organism-based
[8] = test system: Human immunodeficiency virus 1; assay: Antiviral activity against HIV1 with RT K103N mutation by cytopathic cell killing assay; type: functional, organism-based
[9] = test system: Human immunodeficiency virus 1; assay: Antiviral activity against HIV1 with RT V108I mutation by cytopathic cell killing assay; type: functional, organism-based
[10] = test system: Human immunodeficiency virus 1; assay: Antiviral activity against HIV1 with RT Y181C mutation by cytopathic cell killing assay; type: functional, organism-based
[11] = test system: Human immunodeficiency virus 1; assay: Antiviral activity against HIV1 with RT Y188C mutation by cytopathic cell killing assay; type: functional, organism-based
[12] = test system: Human immunodeficiency virus 1; assay: Antiviral activity against HIV1 with RT V106A mutation by cytopathic cell killing assay; type: functional, organism-based

Structure (SMILES) | CC50 [1] [nM] | Activity [2] | EC50 [2] [nM] | inhibition [3] [%] | IC50 [4] [nM] | EC50 [5] [nM] | EC50 [6] [nM] | EC50 [7] [nM] | EC50 [8] [nM] | EC50 [9] [nM] | EC50 [10] [nM] | EC50 [11] [nM] | EC50 [12] [nM]
CN(C)C(=O)c1cccc2c1nc(-c1c(F)cccc1F)n2Cc1c(F)cccc1F | 80100 | inactive | – | – | – | – | – | – | – | – | – | – | –
NC(=O)c1cccc2c1nc(-c1c(F)cccc1F)n2Cc1c(F)cccc1F | > 100000 | – | 4900 | – | – | – | – | – | – | – | – | – | –
Fc1cccc(F)c1Cn1c(-c2c(F)cccc2F)nc2cc(Cl)ccc21 | – | – | – | 48 | – | – | – | – | – | – | – | – | –
CN(C)c1cccc2c1nc(-c1c(F)cccc1F)n2Cc1c(F)cccc1F | > 100000 | – | 2370 | – | 40000 | – | – | – | – | – | – | – | –
N#Cc1cccc2c1nc(-c1c(F)cccc1F)n2Cc1c(F)cccc1F | 26700 | – | 430 | – | – | – | – | – | – | – | – | – | –
CC(=O)OCc1cccc2c1nc(-c1c(F)cccc1F)n2Cc1c(F)cccc1F | 55800 | – | 59 | – | – | 62 | 68 | 25 | 27 | 13 | 2320 | 33 | 4500
Fc1cccc(F)c1Cn1c(-c2c(F)cccc2F)nc2c(Cl)cccc21 | 30400 | – | 440 | 75 | 2630 | 500 | 300 | > 20000 | 10200 | 3200 | 8400 | 3400 | –
CC(C)c1cccc2c1nc(-c1c(F)cccc1F)n2Cc1c(F)cccc1F | 27000 | – | 6340 | – | – | – | – | – | – | – | – | – | –
O=[N+]([O-])c1cccc2c1nc(-c1c(F)cccc1F)n2Cc1c(F)cccc1F | 30100 | – | 2400 | – | 1880 | – | – | – | – | – | – | – | –
COc1cccc2c1nc(-c1c(F)cccc1F)n2Cc1c(F)cccc1F | 44300 | – | 60 | – | 7.3 | 60 | 160 | 2820 | > 50000 | 2820 | 260 | – | –
Cc1cc(C)c2nc(-c3c(F)cccc3F)n(Cc3c(F)cccc3F)c2c1 | – | – | – | 37 | – | – | – | – | – | – | – | – | –
N=C(NO)c1cccc2c1nc(-c1c(F)cccc1F)n2Cc1c(F)cccc1F | 23100 | – | 190 | – | – | – | – | – | – | – | – | – | –
O=[N+]([O-])c1ccc2c(c1)nc(-c1c(F)cccc1F)n2Cc1c(F)cccc1F | – | – | – | 30 | – | – | – | – | – | – | – | – | –
Nc1cccc2c1nc(-c1c(F)cccc1F)n2Cc1c(F)cccc1F | 26300 | – | 460 | – | 280 | 400 | 1200 | > 20000 | 3100 | 3300 | 9200 | 2000 | –
Fc1cccc(F)c1Cn1c(-c2c(F)cccc2F)nc2c(Br)cccc21 | 24500 | – | 370 | 78 | 1610 | 500 | 500 | > 20000 | > 20000 | 4200 | 10700 | 3700 | –
NCc1cccc2c1nc(-c1c(F)cccc1F)n2Cc1c(F)cccc1F | 49300 | – | 37 | – | – | 1360 | – | 1490 | > 50000 | 2510 | 12800 | 11600 | 9230
COC(=O)c1cccc2c1nc(-c1c(F)cccc1F)n2Cc1c(F)cccc1F | 57700 | inactive | – | – | 158000 | – | – | – | – | – | – | – | –
Oc1cccc2c1nc(-c1c(F)cccc1F)n2Cc1c(F)cccc1F | > 100000 | – | 650 | – | – | – | – | – | – | – | – | – | –
Fc1cccc(F)c1Cn1c(-c2c(F)cccc2F)nc2ccc(Cl)cc21 | – | – | – | 69 | – | – | – | – | – | – | – | – | –
CNc1cccc2c1nc(-c1c(F)cccc1F)n2Cc1c(F)cccc1F | 27200 | – | 1700 | – | 4940 | – | – | – | – | – | – | – | –

Structure (SMILES) | CC50 [1] [nM] | Activity [2] | EC50 [2] [nM] | inhibition [3] [%] | IC50 [4] [nM] | EC50 [5] [nM] | EC50 [6] [nM] | EC50 [7] [nM] | EC50 [8] [nM] | EC50 [9] [nM] | EC50 [10] [nM] | EC50 [11] [nM] | EC50 [12] [nM]
N#CCc1cccc2c1nc(-c1c(F)cccc1F)n2Cc1c(F)cccc1F | – | – | 60 | – | – | 60 | – | – | 4200 | – | 2200 | – | –
Cc1cccc2nc(-c3c(F)cccc3F)n(Cc3c(F)cccc3F)c12 | – | – | – | 1 | – | – | – | – | – | – | – | – | –
Cc1ccc2c(c1)nc(-c1c(F)cccc1F)n2Cc1c(F)cccc1F | – | – | – | 22 | – | – | – | – | – | – | – | – | –
CC(=O)N(C)c1cccc2c1nc(-c1c(F)cccc1F)n2Cc1c(F)cccc1F | > 100000 | – | 20 | – | 320 | 40 | 1660 | 640 | > 10000 | > 10000 | 400 | 540 | 50
CC(=O)Nc1cccc2c1nc(-c1c(F)cccc1F)n2Cc1c(F)cccc1F | 39300 | – | 1480 | – | 54700 | 1970 | 3250 | – | > 100000 | – | > 100000 | – | –
Cc1ccc2c(nc(-c3c(F)cccc3F)n2Cc2c(F)cccc2F)c1C | – | – | – | 26 | – | – | – | – | – | – | – | – | –
O=C(O)c1cccc2c1nc(-c1c(F)cccc1F)n2Cc1c(F)cccc1F | 23500 | inactive | – | – | – | – | – | – | – | – | – | – | –
OCc1cccc2c1nc(-c1c(F)cccc1F)n2Cc1c(F)cccc1F | 58100 | – | 23 | – | – | 48 | 20 | 5000 | 13600 | 23 | 720 | 170 | 5900
Cc1ccnc2c1NC(=O)c1cccnc1N2C1CC1 [NEVIRAPINE] | – | – | 35 | – | – | 100 | 720 | 1100 | 1090 | 200 | 4900 | 100 | 2360
Fc1cccc(F)c1Cn1c(-c2c(F)cccc2F)nc2ccccc21 | 18800 | – | 1700 | 50 | 110 | – | – | – | – | – | – | – | –
Cc1ccc2nc(-c3c(F)cccc3F)n(Cc3c(F)cccc3F)c2c1 | – | – | – | 42 | – | – | – | – | – | – | – | – | –
CC(=O)N(C)Cc1cccc2c1nc(-c1c(F)cccc1F)n2Cc1c(F)cccc1F | 20600 | – | 580 | – | – | – | – | – | – | – | – | – | –
Fc1cccc(F)c1Cn1c(-c2c(F)cccc2F)nc2c(CCl)cccc21 | 13400 | – | 180 | – | – | 160 | 80 | 460 | 3340 | 210 | 2380 | 570 | 4700
[N-]=[N+]=NCc1cccc2c1nc(-c1c(F)cccc1F)n2Cc1c(F)cccc1F | > 100000 | – | 45 | – | – | 45 | 80 | 600 | 1480 | 26 | 280 | 220 | 610
O=Cc1cccc2c1nc(-c1c(F)cccc1F)n2Cc1c(F)cccc1F | 820 | – | 120 | – | – | – | – | – | – | – | – | – | –
CC(=O)NCc1cccc2c1nc(-c1c(F)cccc1F)n2Cc1c(F)cccc1F | 20800 | inactive | – | – | – | – | – | – | – | – | – | – | –
Fc1cccc(F)c1Cn1c(-c2c(F)cccc2F)nc2cc(Br)ccc21 | – | – | – | 43 | – | – | – | – | – | – | – | – | –
CCc1cccc2c1nc(-c1c(F)cccc1F)n2Cc1c(F)cccc1F | 26100 | – | 820 | – | 17500 | 900 | 2480 | > 50000 | > 50000 | > 50000 | 7180 | – | –
COCc1cccc2c1nc(-c1c(F)cccc1F)n2Cc1c(F)cccc1F | – | – | 60 | – | – | – | – | – | – | – | – | – | –
Cc1cccc2c1nc(-c1c(F)cccc1F)n2Cc1c(F)cccc1F | > 100000 | – | 440 | 71 | 200 | 500 | 300 | 16700 | 8100 | 2800 | 6000 | 2300 | –
